Sampled rows, rich in hits. Any-hit rate of the full collection: about 4.9%.
STAT1 activator = increases IFN-gamma driven STAT1 reporter signal | NIH 3T3 STAT1-luciferase reporter, luminescence; 100% = IFN-gamma alone, no compound | actives 2.6% (n = 200,000) | activation (% of control), % at 5.5 µM | AID 932;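 active means activation above the screen-wide mean activation plus 3 SD, cut at about 130% in these data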;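 further: raw ratio to IFN-gamma control signal so 100% means no change and 0% no light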
STAT3 activator = activators of IL-6 induced STAT3 signaling; U3A cells, IL-6 STAT3-luciferase reporter, luminescence; 100% = signal with IL-6 EC80 alone; activation (% of control), % at 5.6 µM; actives 0.91% (n = 190,000);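 active means activation above the screen-wide mean of compound activation plus 3 SD, cut at about 130% in these data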;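 further: 0% = background luminescence of wells with medium and substrate only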
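Material: STAT1-lacking human U3A cells, STAT3 luciferase reporter | Benchmarks: IL-6-only wells as 100% reference | Probe or stimulus: IL-6 (33 ng/mL) | Timing: Compound 1 h, then IL-6 6 h at 37 °C | Detection: Luminescence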
STAT1 inh = STAT1 signaling inhibition | NIH 3T3 STAT1-luciferase reporter, IFN-gamma, luminescence | inhibition, % at 5.5 µM | actives 0.35% (n = 200,000) | AID 920;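 active means inhibition above a set limit, the mean inhibition across all tested compounds plus 3 SD, cut at about 34% in these data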;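 further: 0% = IFN-gamma with DMSO and 100% = IFN-gamma with 300 µM nifuroxazide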
STAT3 inh = STAT3 signaling inhibition | U3A cells, IL-6 STAT3-luciferase reporter, luminescence; host cell line lacks STAT1 | inhibition, % at 5.5 µM | actives 0.89% (n = 190,000);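 active means inhibition above the mean inhibition across all screened compounds plus 3 SD, cut at about 44% in these data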;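 further: 0% = DMSO only wells and 100% = 100 µM nifuroxazide control wells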
NF-kB neuron act = compounds increasing NF-kB expression in human neuronal cells. NF-kB reporter expression; active compounds read high. AID 1239. actives 1.6% (n = 190,000). fold change at 12.5 µM; in the data active means fold change above about 3.3
APP 5'UTR act = activates APP 5'UTR luciferase reporter | SH-SY5Y APP 5'UTR luciferase reporter, luminescence; zero percent = DMSO vehicle wells | activation, % at 2 µM | actives 1% (n = 190,000) | AID 1276;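 active means activation above a set limit, based on mean plus 3 SD of controls, cut at about 140% in these data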
* marks the source's active call; other numbers are inactive results; nt = no result given.

SMILES | STAT1 activator | STAT3 activator | STAT1 inh | STAT3 inh | NF-kB neuron act | APP 5'UTR act
COc1cc(C2Nc3ccccc3C(=O)N2c2ccc(Cl)cc2)c(Cl)cc1OCC(=O)O (configuration not stated) | 138* | 115 | -43 | -12 | 2.9 | 105
CCCc1cc(C(=O)NCc2ccc(OC)cc2)no1 | 112 | 109 | -13 | -6 | 1.5 | 14
Cc1nc(-c2cccc(Br)c2)ccc1C(=O)O | 101 | 104 | -3 | 2 | 1.1 | -4
C/C(=N\OCc1ccccc1)c1c(O)cc(C(C)C)n(-c2ccccc2)c1=O | 95 | 97 | 5 | 4 | 1.3 | 25
Nc1nc(CSc2ccccn2)nc(Nc2ccccc2)n1 | 148* | 113 | -52 | -13 | 4.7* | 134
COc1ccc(Oc2nccc(-c3ccccc3)c2C#N)cc1 | 129* | 87 | -32 | 18 | 2.1 | 56
Cc1ccn(-c2cc(O)c(-n3ccc(C)n3)cc2O)n1 | 102 | 90 | -3 | 16 | 1.2 | -5
COc1ccc(-n2ncc3c(N4CCCCC4)ncnc32)cc1 | 33 | 13 | 72* | 107* | 0.27 | 39
COc1ccc(Cl)cc1NC(=O)C1CCCO1 (configuration not stated) | 100 | 97 | 1 | 7 | 1.1 | -12
CC(C)(C)SCCNC(=O)c1ccccc1 | 139* | 120 | -30 | -24 | 1.8 | nt
CCOC(=O)c1sc(NC(=O)c2cncc(Br)c2)nc1C | 126 | 110 | -30 | -10 | 2.5 | 6
Fc1ccc(Nc2ccnc(Nc3ccc(F)cc3)n2)cc1 | 137* | 95 | -42 | 9 | 2.9 | 77
COc1cccc(N2C(=O)C(c3ccccc3)=C(c3nc4ccccc4s3)C2NC(C)=O)c1 (configuration not stated) | 97 | 100 | 4 | 2 | 0.8 | -8
Brc1ccccc1-c1nnc(CSc2nnnn2-c2ccccc2)o1 | 104 | 107 | -5 | -1 | 1.1 | 10
COC(=O)C1=C(C)NC=C([N+](=O)[O-])C1c1ccc(OC)cc1 (configuration not stated) | 103 | 100 | -3 | -2 | 0.81 | 23
Fc1ccccc1Cc1noc(CN2CCN(c3ccc(Cl)cn3)CC2)n1 | 95 | 105 | 5 | 6 | 1.3 | -4
Cc1cc(NC(=S)NC(=O)C2CC2)ccc1Br | 139* | 119 | -43 | -29 | 2.2 | 48
CCONC(=O)Nc1ccccc1 | 101 | 105 | -1 | -7 | 1.1 | 4
CC(C)(C)S(=O)(=O)c1cnc2c(-c3ccsc3)cnn2c1N | 132* | 119 | -37 | -15 | 1 | 85
COc1ccc(OCCSc2nnnn2C2CCCCC2)cc1 | 105 | 110 | -6 | -9 | 1.6 | 13
O=C(NCCSc1ccccc1)c1ccccc1Cl | 141* | 113 | -45 | -12 | 4.7* | 100
O=C(CSCc1ccco1)c1cccs1 | 124 | 104 | -27 | 2 | 1.9 | 170*
Cc1ccc(/C=C/c2nc3ccccc3s2)s1 | 60 | 43 | 44* | 70* | 2.5 | 99
COC(=O)c1c(-c2ccccc2)csc1NC1=NS(=O)(=O)c2ccccc21 | 136* | 122 | -40 | -26 | 1.2 | 135
Cc1ccc(NC(=O)C(OC(=O)c2ccc(C=O)cc2)c2ccccc2)cc1Cl (configuration not stated) | 106 | 107 | -7 | -9 | 0.8 | 9
SMILES | STAT1 activator | STAT3 activator | STAT1 inh | STAT3 inh | NF-kB neuron act | APP 5'UTR act
O=C(CCc1ccccc1)Nc1cccc(NC(=O)CCc2ccccc2)c1 | 96 | 101 | 4 | 5 | 0.82 | -12
Cc1c(Cl)ccc2c(C(=O)NC(C)c3ccncc3)cc(-c3ccncc3)nc12 (configuration not stated) | 95 | 114 | 2 | -12 | 0.56 | 9
O=C(c1ccco1)N1CCn2c1nc1ccccc12 | 125 | 117 | -27 | -15 | 2 | -5
Cc1cc(-c2c(C)[nH]n(-c3ccccc3)c2=O)n[nH]1 | 104 | 109 | -5 | -3 | 0.92 | 17
O=C(Nc1ccccc1)N1CCCC2CCCCC21 (configuration not stated) | 131* | 101 | -35 | 3 | 2 | 32
c1ccc2[nH]c(SCC3CCCCO3)nc2c1 (configuration not stated) | 131* | 98 | -36 | 6 | 3.7* | 152*

Compound activity from PubChem BioAssay.
